Results from ChEMBL document CHEMBL3352237, “Synthesis and biological evaluation of novel peptide BF2 as an antibacterial agent against clinical isolates of vancomycin-resistant enterococci” (J Med Chem, 2014).

Experiments:
Enterococcus faecalis [1] = assay: Antibacterial activity against vancomycin-resistant Enterococcus faecalis clinical isolate 7079 after overnight incubation by two-fold serial dilution method; format: functional
Enterococcus faecium [2] = assay: Bactericidal activity against vancomycin-resistant Enterococcus faecium clinical isolate 8/224 after 24 hrs by two-fold serial dilution method; format: functional; settings: isolate 8/224, 24 h
Enterococcus faecium [3] = assay: Bactericidal activity against vancomycin-resistant Enterococcus faecium clinical isolate 28/211 after 24 hrs by two-fold serial dilution method; format: functional; settings: isolate 28/211, 24 h
Enterococcus faecium [4] = assay: Antibacterial activity against vancomycin-resistant Enterococcus faecium clinical isolate 16115 after overnight incubation by two-fold serial dilution method; format: functional
Enterococcus faecalis [5] = assay: Antibacterial activity against vancomycin-resistant Enterococcus faecalis clinical isolate 5814 after overnight incubation by two-fold serial dilution method; format: functional
Enterococcus faecium [6] = assay: Bactericidal activity against vancomycin-resistant Enterococcus faecium clinical isolate 5484 after 24 hrs by two-fold serial dilution method; format: functional; settings: isolate 5484, 24 h
Enterococcus faecalis [7] = assay: Antibacterial activity against vancomycin-resistant Enterococcus faecalis clinical isolate 21/235 after overnight incubation by two-fold serial dilution method; format: functional
Enterococcus faecium [8] = assay: Antibacterial activity against vancomycin-resistant Enterococcus faecium clinical isolate 10177 after overnight incubation by two-fold serial dilution method; format: functional
Enterococcus faecium [9] = assay: Bactericidal activity against vancomycin-resistant Enterococcus faecium clinical isolate 12/266 after 24 hrs by two-fold serial dilution method; format: functional; settings: isolate 12/266, 24 h
Enterococcus faecalis [10] = assay: Bactericidal activity against vancomycin-resistant Enterococcus faecalis clinical isolate 387702 after 24 hrs by two-fold serial dilution method; format: functional; settings: isolate 387702, 24 h
Enterococcus faecium [11] = assay: Antibacterial activity against vancomycin-resistant Enterococcus faecium clinical isolate 18906 after overnight incubation by two-fold serial dilution method; format: functional
Enterococcus [12] = assay: Antibacterial activity against Enterococcus infected in Wistar albino rat assessed as reduction in cell count at MIC, iv after 1 hr relative to control; format: functional; set-up: scale not given: the % may be the effect or the level left
In short: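 Female Wistar albino rats, 40−45 days old, 125−150 g, 5 groups of 3. Enterococci were grown to log phase in MH broth, centrifuged at 1000g for 15 min, and diluted in PBS to 4 × 10^6 CFU/mL. Rats were inoculated i.v. and treated i.v. 1 h later with 12.5, 25 or 37.5 mg/kg peptide, PBS vehicle, or linezolid 25 mg/kg. Tail-vein blood taken 1 h post-treatment was plated on blood agar, incubated overnight at 37 °C, and colonies counted.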

Enterococcus faecium [13] = assay: Antibacterial activity against vancomycin-resistant Enterococcus faecium clinical isolate 16475 after overnight incubation by two-fold serial dilution method; format: functional
Enterococcus faecium [14] = assay: Antibacterial activity against vancomycin-resistant Enterococcus faecium clinical isolate 147969 after overnight incubation by two-fold serial dilution method; format: functional
Enterococcus faecalis [15] = assay: Bactericidal activity against vancomycin-resistant Enterococcus faecalis clinical isolate 21/235 after 24 hrs by two-fold serial dilution method; format: functional; settings: isolate 21/235, 24 h
Enterococcus faecium [16] = assay: Bactericidal activity against vancomycin-resistant Enterococcus faecium clinical isolate 14643 after 24 hrs by two-fold serial dilution method; format: functional; settings: isolate 14643, 24 h
Enterococcus faecium [17] = assay: Bactericidal activity against vancomycin-resistant Enterococcus faecium clinical isolate 27/221 after 24 hrs by two-fold serial dilution method; format: functional; settings: isolate 27/221, 24 h
Rattus norvegicus = assay: Toxicity in Wistar albino rat infected with Enterococcus at MIC to 3 times MIC, iv; format: organism-based; settings: in vivo
Enterococcus faecalis [18] = assay: Bactericidal activity against vancomycin-resistant Enterococcus faecalis clinical isolate 7846 after 24 hrs by two-fold serial dilution method; format: functional; settings: isolate 7846, 24 h
Enterococcus faecalis [19] = assay: Antibacterial activity against vancomycin-resistant Enterococcus faecalis clinical isolate 6093 after overnight incubation by two-fold serial dilution method; format: functional
Enterococcus [20] = assay: Antibacterial activity against vancomycin-resistant Enterococcus ATCC 51299 after 18 to 20 hrs by checkerboard titration method in presence of linezolid; format: functional
Enterococcus [21] = assay: Antibacterial activity against vancomycin-resistant Enterococcus clinical isolate after 18 to 20 hrs by checkerboard titration method in presence of vancomycin; format: functional
Enterococcus faecalis [22] = assay: Bactericidal activity against vancomycin-resistant Enterococcus faecalis clinical isolate 6093 after 24 hrs by two-fold serial dilution method; format: functional; settings: isolate 6093, 24 h
Enterococcus faecium [23] = assay: Antibacterial activity against vancomycin-resistant Enterococcus faecium clinical isolate 3864 after overnight incubation by two-fold serial dilution method; format: functional
Enterococcus faecium [24] = assay: Antibacterial activity against vancomycin-resistant Enterococcus faecium clinical isolate 17301 after overnight incubation by two-fold serial dilution method; format: functional
Enterococcus faecium [25] = assay: Antibacterial activity against vancomycin-resistant Enterococcus faecium clinical isolate 14643 after overnight incubation by two-fold serial dilution method; format: functional
Enterococcus faecalis [26] = assay: Bactericidal activity against vancomycin-resistant Enterococcus faecalis clinical isolate 5814 after 24 hrs by two-fold serial dilution method; format: functional; settings: isolate 5814, 24 h
Enterococcus faecium [27] = assay: Bactericidal activity against vancomycin-resistant Enterococcus faecium clinical isolate 7/27 after 24 hrs by two-fold serial dilution method; format: functional; settings: isolate 7/27, 24 h
Enterococcus faecium [28] = assay: Bactericidal activity against vancomycin-resistant Enterococcus faecium clinical isolate 13246 after 24 hrs by two-fold serial dilution method; format: functional; settings: isolate 13246, 24 h
Enterococcus faecium [29] = assay: Bactericidal activity against vancomycin-resistant Enterococcus faecium clinical isolate 151495 after 24 hrs by two-fold serial dilution method; format: functional; settings: isolate 151495, 24 h
Enterococcus faecium [30] = assay: Bactericidal activity against vancomycin-resistant Enterococcus faecium clinical isolate […] after 24 hrs by two-fold serial dilution method; format: functional; settings: isolate 27/1691, 24 h
Enterococcus faecium [31] = assay: Antibacterial activity against vancomycin-resistant Enterococcus faecium clinical isolate 8/224 after overnight incubation by two-fold serial dilution method; format: functional
Enterococcus faecium [32] = assay: Antibacterial activity against vancomycin-resistant Enterococcus faecium clinical isolate 31386 after overnight incubation by two-fold serial dilution method; format: functional
Enterococcus [33] = assay: Antibacterial activity against vancomycin-resistant Enterococcus ATCC 51299 after 18 to 20 hrs by checkerboard titration method in presence of vancomycin; format: functional
Enterococcus faecalis [34] = assay: Antibacterial activity against vancomycin-resistant Enterococcus faecalis clinical isolate 7846 after overnight incubation by two-fold serial dilution method; format: functional
Enterococcus faecalis [35] = assay: Bactericidal activity against vancomycin-resistant Enterococcus clinical isolate assessed as log reduction at 2 times MIC after 60 to 120 mins by serial dilution method; format: functional
In short: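 Time-kill assay: enterococci exposed to peptide at 2× MIC, with viable counts read as log10 CFU/mL over a 60–120 min exposure. Run on ATCC 29212 and a clinical isolate.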

Enterococcus faecium [36] = assay: Antibacterial activity against vancomycin-resistant Enterococcus faecium clinical isolate 30/48 after overnight incubation by two-fold serial dilution method; format: functional
Enterococcus faecium [37] = assay: Bactericidal activity against vancomycin-resistant Enterococcus faecium clinical isolate 18906 after 24 hrs by two-fold serial dilution method; format: functional; settings: isolate 18906, 24 h
Enterococcus faecium [38] = assay: Antibacterial activity against vancomycin-resistant Enterococcus faecium clinical isolate 151495 after overnight incubation by two-fold serial dilution method; format: functional
Enterococcus [39] = assay: Antibacterial activity against vancomycin-resistant Enterococcus ATCC 51299 after overnight incubation by two-fold serial dilution method; format: functional
Enterococcus faecium [40] = assay: Bactericidal activity against vancomycin-resistant Enterococcus faecium clinical isolate 16115 after 24 hrs by two-fold serial dilution method; format: functional; settings: isolate 16115, 24 h
Enterococcus faecium [41] = assay: Antibacterial activity against vancomycin-resistant Enterococcus faecium clinical isolate 23/240 after overnight incubation by two-fold serial dilution method; format: functional

H-RWRLLLLKKH-OH
Non-toxic: Activity (Rattus norvegicus)
6.25 µg/mL: MIC (Enterococcus faecium [23]) | MIC (Enterococcus faecium [24]) | MIC (Enterococcus faecium [25]) | MIC (Enterococcus faecium [32]) | MIC (Enterococcus faecium [38])
0.06: fractional inhibitory concentration index (FICI) (Enterococcus [33])
2.1: fractional inhibitory concentration index (FICI) (Enterococcus [20])
73%: Activity (Enterococcus [12])
12.5 µg/mL: MIC (Enterococcus faecalis [1]) | MIC (Enterococcus faecium [4]) | MIC (Enterococcus faecalis [5]) | MIC (Enterococcus faecalis [7]) | MIC (Enterococcus faecium [8]) | MIC (Enterococcus faecium [11]) | MIC (Enterococcus faecium [13]) | MIC (Enterococcus faecium [14]) | MIC (Enterococcus faecalis [19]) | MIC (Enterococcus faecium [31]) | MIC (Enterococcus faecalis [34]) | MIC (Enterococcus faecium [36]) | MIC (Enterococcus faecium [41])
25 µg/mL: MBC (Enterococcus faecium [2]) | MBC (Enterococcus faecium [3]) | MBC (Enterococcus faecium [6]) | MBC (Enterococcus faecium [9]) | MBC (Enterococcus faecalis [10]) | MBC (Enterococcus faecalis [15]) | MBC (Enterococcus faecium [16]) | MBC (Enterococcus faecium [17]) | MBC (Enterococcus faecalis [18]) | MBC (Enterococcus faecalis [22]) | MBC (Enterococcus faecalis [26]) | MBC (Enterococcus faecium [27]) | MBC (Enterococcus faecium [28]) | MBC (Enterococcus faecium [29]) | MBC (Enterococcus faecium [30]) | MBC (Enterococcus faecalis [35]) | MBC (Enterococcus faecium [37]) | MIC (Enterococcus [39]) | MBC (Enterococcus faecium [40])
0.25: fractional inhibitory concentration index (FICI) (Enterococcus [21])
